Calls of active or inactive are those of the source. The calls are words filed in the database; no cut-off is given here.
Assays:
[1] = Induction of IFN-gamma secretion in human CD161+ CD3+ NKT cells at 10 ug/ml after 18 hrs relative to basal level; type: functional
Outline: (§1)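 Human Vα24i NKT cell lines were expanded for 10 days on irradiated (3,000 rad) autologous immature DCs with 10 units/ml IL-2. The cells (1 × 10^5) were cocultured with 5 × 10^4 irradiated immature CD14+ DCs plus glycolipid at 10 μg/ml. Supernatants were collected at 18 h and read on a 22-plex Luminex bead panel. Triplicates, mean ± SD.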

[2] = Induction of IL2 secretion in human CD161+ CD3+ NKT cells at 10 ug/ml after 18 hrs relative to basal level; type: functional; outline: as §1
[3] = Induction of IL12p70 secretion in human CD161+ CD3+ NKT cells at 10 ug/ml after 18 hrs relative to basal level; type: functional; outline: as §1
[4] = Induction of IL12p40 secretion in human CD161+ CD3+ NKT cells at 10 ug/ml after 18 hrs relative to basal level; type: functional; outline: as §1
[5] = Induction of RANTES secretion in human CD161+ CD3+ NKT cells at 10 ug/ml after 18 hrs relative to basal level; type: functional; outline: as §1
[6] = Induction of MIPalpha secretion in human CD161+ CD3+ NKT cells at 10 ug/ml after 18 hrs relative to basal level; type: functional; outline: as §1
[7] = Induction of MCP1 secretion in human CD161+ CD3+ NKT cells at 10 ug/ml after 18 hrs relative to basal level; type: functional; outline: as §1
[8] = Induction of IL8 secretion in human CD161+ CD3+ NKT cells at 10 ug/ml after 18 hrs relative to basal level; type: functional; outline: as §1
[9] = Induction of TNFalpha secretion in human CD161+ CD3+ NKT cells at 10 ug/ml after 18 hrs relative to basal level; type: functional; outline: as §1
[10] = Induction of IL3 secretion in human CD161+ CD3+ NKT cells at 10 ug/ml after 18 hrs relative to basal level; type: functional; outline: as §1
[11] = Induction of GM-CSF secretion in human CD161+ CD3+ NKT cells at 10 ug/ml after 18 hrs relative to basal level; type: functional; outline: as §1
[12] = Induction of IL15 secretion in human CD161+ CD3+ NKT cells at 10 ug/ml after 18 hrs relative to basal level; type: functional; outline: as §1
[13] = Induction of IL4 secretion in human CD161+ CD3+ NKT cells at 10 ug/ml after 18 hrs relative to basal level; type: functional; outline: as §1
[14] = Induction of IL6 secretion in human CD161+ CD3+ NKT cells at 10 ug/ml after 18 hrs relative to basal level; type: functional; outline: as §1
[15] = Induction of IL10 secretion in human CD161+ CD3+ NKT cells at 10 ug/ml after 18 hrs relative to basal level; type: functional; outline: as §1
[16] = Induction of IL13 secretion in human CD161+ CD3+ NKT cells at 10 ug/ml after 18 hrs relative to basal level; type: functional; outline: as §1
NKT = assay: Stimulation of cell expansion of human invariant CD161+/ Valpha24+/ CD56+/ CD3+ NKT cells by flow cytometry method; type: functional, cell-based
Outline: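 CD56+ NK/NKT mixtures (2 × 10^6) were isolated from human leukopaks with anti-CD56 microbeads. They were cocultured with 4 × 10^5 autologous immature CD14+ DCs pulsed with glycolipid at 3 μg/ml, or with 0.3% DMSO, on day 2 for 18 h. Suspension cells were then transferred and kept in 100 units/ml IL-2 with fresh medium every 3 days. On day 9, CD161+/Vα24TCR+ cells were gated by flow cytometry and total Vα24i NKT cells counted. Triplicates, mean ± SD.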

TC1 = assay: Antitumor activity in TC1 cells xenografted C57BL/6 mouse assessed as suppression of tumor growth at 2 ug, iv; type: functional, cell-based
Outline: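 C57BL/6 mice (n = 5/group) were inoculated i.v. with TC-1 lung cancer cells. They were then treated i.v. with 2 μg glycolipid per mouse, or 100 μl of 1% DMSO, twice weekly for 4 weeks. Kaplan–Meier survival and body weight were followed, with tumor-free mice as an additional control.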

4T1 = assay: Antitumor activity in mouse 4T1 cells xenografted BALB/c mouse assessed as suppression of tumor growth at 2 ug, iv; type: functional, cell-based
Outline: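 BALB/c mice (n = 6) were inoculated s.c. with 4T1 breast cancer cells. From day 3 they were treated i.v. with glycolipid or vehicle twice weekly for 4 weeks. Tumor volume was recorded every 3 days for 1 month, and survival was monitored up to 54 days.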

Mus musculus [17] = assay: Induction of IFN-gamma secretion in BALB/c mouse serum at 2 ug, iv after 18 hrs relative to control; type: functional
Outline: (§2)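 BALB/c mice received an i.v. injection of 100 μl of glycolipid diluted to 20 μg/ml in saline from DMSO stock, with 1% DMSO as vehicle. Serum cytokines/chemokines were measured at 2 and 18 h after injection.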

Mus musculus [18] = assay: Induction of IL1-beta secretion in BALB/c mouse serum at 2 ug, iv after 18 hrs relative to control; type: functional; outline: as §2
Mus musculus [19] = assay: Induction of IL2 secretion in BALB/c mouse serum at 2 ug, iv after 2 hrs relative to control; type: functional; outline: as §2
Mus musculus [20] = assay: Induction of IL12p70 secretion in BALB/c mouse serum at 2 ug, iv after 18 hrs relative to control; type: functional; outline: as §2
Mus musculus [21] = assay: Induction of IL12p40 secretion in BALB/c mouse serum at 2 ug, iv after 18 hrs relative to control; type: functional; outline: as §2
Mus musculus [22] = assay: Induction of RANTES secretion in BALB/c mouse serum at 2 ug, iv after 2 hrs relative to control; type: functional; outline: as §2
Mus musculus [23] = assay: Induction of MIPbeta secretion in BALB/c mouse serum at 2 ug, iv after 2 hrs relative to control; type: functional; outline: as §2
Mus musculus [24] = assay: Induction of MCP1 secretion in BALB/c mouse serum at 2 ug, iv after 2 hrs relative to control; type: functional; outline: as §2
Mus musculus [25] = assay: Induction of KC secretion in BALB/c mouse serum at 2 ug, iv after 2 hrs relative to control; type: functional; outline: as §2
Mus musculus [26] = assay: Induction of TNFalpha secretion in BALB/c mouse serum at 2 ug, iv after 18 hrs relative to control; type: functional; outline: as §2
Mus musculus [27] = assay: Induction of IL3 secretion in BALB/c mouse serum at 2 ug, iv after 2 hrs relative to control; type: functional; outline: as §2
Mus musculus [28] = assay: Induction of GM-CSF secretion in BALB/c mouse serum at 2 ug, iv after 2 hrs relative to control; type: functional; outline: as §2
Mus musculus [29] = assay: Induction of IL4 secretion in BALB/c mouse serum at 2 ug, iv after 2 hrs relative to control; type: functional; outline: as §2
Mus musculus [30] = assay: Induction of IL6 secretion in BALB/c mouse serum at 2 ug, iv after 2 hrs relative to control; type: functional; outline: as §2
Mus musculus [31] = assay: Induction of IL10 secretion in BALB/c mouse serum at 2 ug, iv after 18 hrs relative to control; type: functional; outline: as §2
Mus musculus [32] = assay: Induction of IL13 secretion in BALB/c mouse serum at 2 ug, iv after 2 hrs relative to control; type: functional; outline: as §2
Mus musculus [33] = assay: Activation of B cells in BALB/c mouse at 2 ug, iv after 72 hrs by flow cytometry; type: functional, organism-based

CCCCCCCCCCCCCC[C@@H](O)[C@@H](O)[C@H](CO[C@H]1O[C@H](CO)[C@H](O)[C@H](O)[C@H]1O)NC(=O)CCc1ccc(CC(C)C)cc1
Activity [1]: 1.9
Activity [2]: 1.3
Activity [3]: 1.8
Activity [4]: 1.8
Activity [5]: 1.3
Activity [6]: 2.8
Activity [7]: 0.9
Activity [8]: 5.5
Activity [9]: 1.9
Activity [10]: 1.9
Activity [11]: 3.8
Activity [12]: 2.2
Activity [13]: 2.2
Activity [14]: 2.1
Activity [15]: 2.2
Activity [16]: 1.4
Activity (NKT): Active

CCCCCCCCCCCCCCC[C@@H](O)[C@H](CO[C@H]1O[C@H](C(=O)O)[C@H](O)[C@H](O)[C@H]1O)NC(=O)CCCCCCCCCCCCC
Activity [1]: 2.4
Activity [2]: 1.3
Activity [3]: 1.7
Activity [4]: 1.9
Activity [5]: 2.4
Activity [6]: 3.5
Activity [7]: 1.7
Activity [8]: 2.3
Activity [9]: 5.5
Activity (TC1): Active
Activity (4T1): Active
Activity (Mus musculus [17]): 3.1
Activity (Mus musculus [18]): 2
Activity (Mus musculus [19]): 17.2
Activity (Mus musculus [20]): 1.2
Activity (Mus musculus [21]): 1.9
Activity (Mus musculus [22]): 0.9
Activity (Mus musculus [23]): 1.4
Activity (Mus musculus [24]): 5.6
Activity (Mus musculus [25]): 7.6
Activity (Mus musculus [26]): 6
Activity (Mus musculus [27]): 2.8
Activity (Mus musculus [28]): 4.9
Activity (Mus musculus [29]): 26.8
Activity (Mus musculus [30]): 1.7
Activity (Mus musculus [31]): 1.1
Activity (Mus musculus [32]): 2.3
Activity [10]: 1.7
Activity [11]: 2.9
Activity [12]: 2
Activity [13]: 2.9
Activity [14]: 2.3
Activity [15]: 1.7
Activity [16]: 2

CCCCCCCCCCCCCCCCCCCCCCCCCC(=O)N[C@@H](CS[C@H]1O[C@H](CO)[C@H](O)[C@H](O)[C@H]1O)[C@H](O)[C@H](O)CCCCCCCCCCCCCC
Activity [1]: 1.3
Activity [2]: 1.2
Activity [3]: 1
Activity [4]: 1.7
Activity [5]: 1.5
Activity [6]: 1.5
Activity [7]: 1.4
Activity [8]: 1.9
Activity [9]: 2.5
Activity [10]: 1.1
Activity [11]: 1.6
Activity [12]: 1.8
Activity [13]: 2.1
Activity [14]: 1.5
Activity [15]: 0.6
Activity [16]: 1.6

CCCCCCCCCCCCCC[C@@H](O)[C@@H](O)[C@H](CO[C@H]1O[C@H](CO)[C@H](O)[C@H](O)[C@H]1O)NC(=O)CCCCCc1ccccc1
Activity [1]: 4.6
Activity [2]: 5.9
Activity [3]: 3.3
Activity [4]: 2.4
Activity [5]: 1.8
Activity [6]: 3
Activity [7]: 1.3
Activity [8]: 2.2
Activity [9]: 8.7
Activity (TC1): Active
Activity [10]: 4.1
Activity [11]: 5.6
Activity [12]: 2.6
Activity [13]: 3
Activity [14]: 2.7
Activity [15]: 2.4
Activity [16]: 2.6
Activity (NKT): Active
Activity (Mus musculus [33]): Active

CCCCCCCCCCCCCCCCCCCCCCCCCC(=O)N[C@@H](CO[C@@H]1O[C@H](CO)[C@H](O)[C@H](OS(=O)(=O)[O-])[C@H]1O)[C@H](O)[C@H](O)CCCCCCCCCCCCCC.[Na+]
Activity [1]: 2.2
Activity [2]: 1.6
Activity [3]: 1.6
Activity [4]: 1.8
Activity [5]: 1.5
Activity [6]: 3.2
Activity [7]: 1.5
Activity [8]: 1.9
Activity [9]: 3.7
Activity [10]: 2.3
Activity [11]: 4.1
Activity [12]: 2.2
Activity [13]: 2.9
Activity [14]: 1.9
Activity [15]: 1.8
Activity [16]: 2.4

CCCCCCCCCCCCCC[C@@H](O)[C@@H](O)[C@H](CO[C@H]1O[C@H](CO)[C@H](O)[C@H](O)[C@H]1O)NC(=O)CCCCCCCCCc1ccccc1
Activity [1]: 4.2
Activity [2]: 3.4
Activity [3]: 2.3
Activity [4]: 1.4
Activity [5]: 2.1
Activity [6]: 3.4
Activity [7]: 1.5
Activity [8]: 2.2
Activity [9]: 5.6
Activity (TC1): Active
Activity (4T1): Active
Activity [10]: 1.8
Activity [11]: 3.4
Activity [12]: 2.3
Activity [13]: 3.2
Activity [14]: 1.6
Activity [15]: 1.4
Activity [16]: 1.6
Activity (NKT): Active

CCCCCCCCCCCCCC[C@@H](O)[C@@H](O)[C@H](CO[C@H]1O[C@H](CO)[C@H](O)[C@H](O)[C@H]1O)NC(=O)CCCc1ccccc1
Activity [1]: 2.1
Activity [2]: 1.4
Activity [3]: 1.2
Activity [4]: 1.4
Activity [5]: 1.5
Activity [6]: 3.2
Activity [7]: 1
Activity [8]: 1.6
Activity [9]: 3.3
Activity [10]: 1.8
Activity [11]: 2.8
Activity [12]: 2.2
Activity [13]: 1.9
Activity [14]: 1.6
Activity [15]: 1.3
Activity [16]: 1.6

CCCCCCCCCCCCCC[C@@H](O)[C@@H](O)[C@H](CO[C@H]1O[C@H](CO)[C@H](O)[C@H](O)[C@H]1O)NC(=O)CCc1ccc(C(F)(F)F)cc1
Activity [1]: 2.8
Activity [2]: 1.5
Activity [3]: 1.7
Activity [4]: 1.9
Activity [5]: 1.7
Activity [6]: 3.4
Activity [7]: 1.4
Activity [8]: 2.4
Activity [9]: 3.3
Activity [10]: 1.6
Activity [11]: 3.5
Activity [12]: 2.1
Activity [13]: 2.4
Activity [14]: 2.3
Activity [15]: 1.7
Activity [16]: 2.1
